Results pooled from the literature.
Lines come from different studies, so protocols differ.
rep papain-like protease: Replicase polyprotein 1ab, papain-like protease (rep, Porcine epidemic diarrhea virus, UniProt P0C6Y4)
MAP2K2: Dual specificity mitogen-activated protein kinase kinase 2 (MAP2K2, Homo sapiens, UniProt P36507)
PTGS1: Prostaglandin G/H synthase 1 (PTGS1, Ovis aries, UniProt P05979)
rep main protease: Replicase polyprotein 1ab, main protease (rep, Porcine epidemic diarrhea virus, UniProt P0C6Y4)
ALDH3A1: Aldehyde dehydrogenase, dimeric NADP-preferring (ALDH3A1, Homo sapiens, UniProt P30838)
IPMK: Inositol polyphosphate multikinase (IPMK, Homo sapiens, UniProt Q8NFU5)

SMILES	target	assay	IC50 [µM]
NC(N)=S	Urease (Canavalia ensiformis, UniProt P07374)	enzyme activity, inhibitor	23.8
COc1ccc(C(=O)NCc2cc(O)c(O)c(Br)c2)cc1	rep papain-like protease	enzyme activity, inhibitor, FRET	2.46
CC#CC(=O)N1CC[C@@H](n2c(=O)n(-c3ccc(Oc4ccccc4)cc3)c3c(N)ncnc32)C1	MAP2K2	enzyme activity, inhibitor	> 5
COc1cc(NC(=O)c2cnn(-c3ccc([N+](=O)[O-])cc3)c2C(F)(F)F)cc(OC)c1OC	PTGS1	enzyme activity, inhibitor	4.51
CCC(C(=O)NCc1cc(O)c(O)c(Br)c1)c1ccccc1 (stereo not shown)	rep main protease	enzyme activity, inhibitor, FRET	7.53
NS(=O)(=O)c1ccc(-n2nc(C(=O)NN=Cc3cccnc3)cc2-c2ccccc2)cc1	PTGS1	enzyme activity, inhibitor	8.94
OC[C@H]1O[C@@H](Oc2ccc(O)c3cccc(O)c23)[C@H](O)[C@@H](O)[C@@H]1O	ALDH3A1	enzyme activity, inhibitor, fluorescence	< 10
COCCNc1nc(NCc2cccc(-c3ccc(OC)cc3)c2)nc2[nH]cnc12	IPMK	enzyme activity, inhibitor	38
COc1cc(CNC(=O)c2ccccc2C)cc(Br)c1OC	rep main protease	enzyme activity, inhibitor, FRET	6.79
O=C(COC(=O)c1ccccc1Nc1cccc(C(F)(F)F)c1)Nc1ccc(F)cc1	PTGS1	enzyme activity, inhibitor	151
O=C(NCc1cc(O)c(O)c(Br)c1)c1nccs1	rep papain-like protease	enzyme activity, inhibitor, FRET	4.1
CC(=NNC(=O)c1cc(-c2ccccc2)n(-c2ccc(S(N)(=O)=O)cc2)n1)c1ccc(C)cc1	PTGS1	enzyme activity, inhibitor	3.32
CN(C)c1ccc(C(=O)NCc2cc(O)c(O)c(Br)c2)cc1	rep main protease	enzyme activity, inhibitor, FRET	7.61
Cc1ccc(S(=O)(=O)NNc2ccc([N+](=O)[O-])cc2[N+](=O)[O-])cc1	PTGS1	enzyme activity, inhibitor	194
COc1ccc(C=NNC(=O)c2cc(-c3ccccc3)n(-c3ccc(S(N)(=O)=O)cc3)n2)cc1OC	PTGS1	enzyme activity, inhibitor	9.78
Nc1nc2c(s1)C(c1ccccc1Cl)CC(=O)N2 (stereo not shown)	ALDH3A1	enzyme activity, inhibitor, fluorescence	< 10
NS(=O)(=O)c1ccc(-n2nc(C(=O)NN=Cc3ccc(O)cc3)cc2-c2ccccc2)cc1	PTGS1	enzyme activity, inhibitor	3.84
N=C(N)c1ccc2nc(-c3cc(CC(=O)N[C@@H](CC(=O)O)C(=O)O)cc(-c4cc(S(N)(=O)=O)ccc4O)c3O)[nH]c2c1	Coagulation factor VII (F7, Homo sapiens, UniProt P08709)	enzyme activity, inhibitor	0.035
COc1cccc(CNc2nc(NC3CCN(C(=O)c4ccccc4)CC3)c3nc[nH]c3n2)c1	IPMK	enzyme activity, inhibitor	9
O=C1NC(=O)c2c1c(-c1ccccc1Cl)cc1[nH]c3ccc(O)cc3c21	Serine/threonine-protein kinase WNK3 (WNK3, Homo sapiens, UniProt Q9BYP7)	enzyme activity, inhibitor	1.49
CC#CC(=O)N[C@H]1CCCN(c2c(F)cc(C(N)=O)c3[nH]c(C)c(C)c23)C1	MAP2K2	enzyme activity, inhibitor	> 5
Cn1c(C(=O)NCc2cc(O)c(O)c(Br)c2)cc2ccccc21	rep papain-like protease	enzyme activity, inhibitor, FRET	8.08
CN1CCC(CNc2ccc3ncc(-c4cccc(OC(F)(F)F)c4)n3n2)CC1	D(1A) dopamine receptor (DRD1, Homo sapiens, UniProt P21728)	cAMP, antagonist	6.66
COc1ccc(N2CCN(Cc3cn4c(-c5ccc(Br)cc5)nnc4s3)CC2)cc1	Aifm2 (Mus musculus, UniProt Q8BUE4, L360F)	enzyme activity, inhibitor, absorbance	~0.518
CC(=O)Oc1cccc(C(=O)NCc2cc(O)c(O)c(Br)c2)c1C	rep main protease	enzyme activity, inhibitor, FRET	7.35
NS(=O)(=O)c1ccc(-n2nc(-c3nnc(CCl)o3)cc2-c2ccccc2)cc1	PTGS1	enzyme activity, inhibitor	6.72
O=C(NCc1cc(O)c(O)c(Br)c1)c1cccc(C(F)(F)F)c1	rep papain-like protease	enzyme activity, inhibitor, FRET	1.95
O=C(Nc1ccc(-c2ccccc2)cc1)c1cnn(-c2ccc([N+](=O)[O-])cc2)c1C(F)(F)F	PTGS1	enzyme activity, inhibitor	5.91
